ChEMBL document CHEMBL1140692, “Toward the development of chemoprevention agents. Part II: Chemo-enzymatic synthesis and anti-inflammatory activities of a new class of 5-amino-2-substitutedphenyl-1,3-dioxacycloalkanes” (Bioorg Med Chem, 2007)

What was measured:
Mus musculus [1] = test: Antiinflammatory activity in Kunming mouse assessed as inhibition of xylene-induced ear edema at 30 mg/kg, po after […]rs; assay type: functional
Method in brief: (§1)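 Male Kunming mice receive the agent orally as a suspension in 0.5% CMC; the vehicle group gets CMC alone. After 30 min, 0.03 ml xylene is applied to both surfaces of the right ear, and the left ear serves as control. At 2 h, mice are killed and 7-mm ear punches are weighed. Edema is taken as right minus left punch weight, and inhibition is calculated versus vehicle. n = 11; ANOVA.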

Mus musculus [2] = test: Antiinflammatory activity in Kunming mouse assessed as inhibition of xylene-induced ear edema at 20 mg/kg, po after […]rs; assay type: functional; method in brief: as §1
Mus musculus [3] = test: Antiinflammatory activity in Kunming mouse assessed as inhibition of xylene-induced ear edema at 5 mg/kg, po after […]rs; assay type: functional; method in brief: as §1
Mus musculus [4] = test: Antiinflammatory activity in Kunming mouse assessed as inhibition of xylene-induced ear edema at 10 mg/kg, po after […]rs; assay type: functional; method in brief: as §1
Mus musculus [5] = test: Gastrointestinal toxicity in mouse assessed as tail bleeding time at 200 mg/kg, po after 30 mins; assay type: organism-based; parameters: dose 200 mg/kg, route oral; settings: in vivo, 0.5 h
Method in brief: (§2)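 Male mice (18–22 g) are dosed orally and compared with an NS group. At 30, 45, 60 and 90 min after dosing, each mouse is restrained in a tube holder and a 2-mm cut is made on the tail. Blood is wiped away every 30 s until flow stops, and the time to cessation is recorded.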

Mus musculus [6] = test: Gastrointestinal toxicity in mouse assessed as tail bleeding time at 200 mg/kg, po after 45 mins; assay type: organism-based; parameters: dose 200 mg/kg, route oral; settings: in vivo, 0.75 h; method in brief: as §2
Mus musculus [7] = test: Gastrointestinal toxicity in mouse assessed as tail bleeding time at 200 mg/kg, po after 60 mins; assay type: organism-based; parameters: dose 200 mg/kg, route oral; settings: in vivo, 1 h; method in brief: as §2
Mus musculus [8] = test: Gastrointestinal toxicity in mouse assessed as tail bleeding time at 200 mg/kg, po after 90 mins; assay type: organism-based; parameters: dose 200 mg/kg, route oral; settings: in vivo, 1.5 h; method in brief: as §2
[9] = Permeability from apical to basolateral side of human Caco-2 cell membrane; assay type: ADME, cell-based
[10] = Permeability from basolateral to apical side of human Caco-2 cell membrane; assay type: ADME, cell-based
Caco-2 = test: Ratio of permeability from apical to basolateral side over basolateral to apical side of human Caco-2 cell membrane; assay type: ADME, cell-based
[11] = Inhibition of bovine brain PKC; parameters: species or system Bos taurus

Papp A→B [9] | Papp B→A [10] | Ratio (Caco-2) | IC50 [11] | SMILES | inhibition in vivo at 30 mg/kg (Mus musculus [1]) | inhibition in vivo at 20 mg/kg (Mus musculus [2]) | inhibition in vivo at 5 mg/kg (Mus musculus [3]) | inhibition in vivo at 10 mg/kg (Mus musculus [4]) | Time (Mus musculus [5]) | Time (Mus musculus [6]) | Time (Mus musculus [7]) | Time (Mus musculus [8])
– | – | – | – | CC(=O)Oc1ccccc1C(=O)O [ASPIRIN] | 40.7% | 40.7% | – | – | – | – | – | –
130 nm/s | 69.6 nm/s | 1.87 | 890 µM | C[C@@H]1O[C@@H](c2ccc([N+](=O)[O-])cc2)OC[C@H]1N | – | 78.5% | 42.3% | 58% | 118.4 s | 119.2 s | 117.2 s | 118.9 s
